ChEMBL document CHEMBL3232919, “Imidazol-1-ylethylindazole voltage-gated sodium channel ligands are neuroprotective during optic neuritis in a mouse model of multiple sclerosis” (J Med Chem, 2014)
Activity calls are given as the source filed them. The calls are words filed in the database; no cut-off is given here.

Tests used:
[1] = species: Rattus norvegicus; assay: Neuroprotective activity in oxygen/glucose deprivation-induced Wistar rat hippocampal slice assessed as inhibition of cell death by measuring ATP level at 50 uM; type: functional
[2] = biological target: T1, Sodium channel protein type 9 subunit alpha (Homo sapiens, UniProt Q15858); assay: Inhibition of human Nav1.7 assessed as 10 Hz block by patch-clamp electrophysiology/cell based assay
[3] = biological target: T1, Sodium channel protein type 9 subunit alpha; assay: Inhibition of human Nav1.7 assessed as inactivated-state block by patch-clamp electrophysiology/cell based assay
[4] = biological target: T2, Sodium channel protein type 8 subunit alpha (Homo sapiens, UniProt Q9UQD0); assay: Inhibition of human Nav1.6 assessed as 10 Hz block by patch-clamp electrophysiology/cell based assay
T2 sequence (Q9UQD0 whole entry, canonical isoform): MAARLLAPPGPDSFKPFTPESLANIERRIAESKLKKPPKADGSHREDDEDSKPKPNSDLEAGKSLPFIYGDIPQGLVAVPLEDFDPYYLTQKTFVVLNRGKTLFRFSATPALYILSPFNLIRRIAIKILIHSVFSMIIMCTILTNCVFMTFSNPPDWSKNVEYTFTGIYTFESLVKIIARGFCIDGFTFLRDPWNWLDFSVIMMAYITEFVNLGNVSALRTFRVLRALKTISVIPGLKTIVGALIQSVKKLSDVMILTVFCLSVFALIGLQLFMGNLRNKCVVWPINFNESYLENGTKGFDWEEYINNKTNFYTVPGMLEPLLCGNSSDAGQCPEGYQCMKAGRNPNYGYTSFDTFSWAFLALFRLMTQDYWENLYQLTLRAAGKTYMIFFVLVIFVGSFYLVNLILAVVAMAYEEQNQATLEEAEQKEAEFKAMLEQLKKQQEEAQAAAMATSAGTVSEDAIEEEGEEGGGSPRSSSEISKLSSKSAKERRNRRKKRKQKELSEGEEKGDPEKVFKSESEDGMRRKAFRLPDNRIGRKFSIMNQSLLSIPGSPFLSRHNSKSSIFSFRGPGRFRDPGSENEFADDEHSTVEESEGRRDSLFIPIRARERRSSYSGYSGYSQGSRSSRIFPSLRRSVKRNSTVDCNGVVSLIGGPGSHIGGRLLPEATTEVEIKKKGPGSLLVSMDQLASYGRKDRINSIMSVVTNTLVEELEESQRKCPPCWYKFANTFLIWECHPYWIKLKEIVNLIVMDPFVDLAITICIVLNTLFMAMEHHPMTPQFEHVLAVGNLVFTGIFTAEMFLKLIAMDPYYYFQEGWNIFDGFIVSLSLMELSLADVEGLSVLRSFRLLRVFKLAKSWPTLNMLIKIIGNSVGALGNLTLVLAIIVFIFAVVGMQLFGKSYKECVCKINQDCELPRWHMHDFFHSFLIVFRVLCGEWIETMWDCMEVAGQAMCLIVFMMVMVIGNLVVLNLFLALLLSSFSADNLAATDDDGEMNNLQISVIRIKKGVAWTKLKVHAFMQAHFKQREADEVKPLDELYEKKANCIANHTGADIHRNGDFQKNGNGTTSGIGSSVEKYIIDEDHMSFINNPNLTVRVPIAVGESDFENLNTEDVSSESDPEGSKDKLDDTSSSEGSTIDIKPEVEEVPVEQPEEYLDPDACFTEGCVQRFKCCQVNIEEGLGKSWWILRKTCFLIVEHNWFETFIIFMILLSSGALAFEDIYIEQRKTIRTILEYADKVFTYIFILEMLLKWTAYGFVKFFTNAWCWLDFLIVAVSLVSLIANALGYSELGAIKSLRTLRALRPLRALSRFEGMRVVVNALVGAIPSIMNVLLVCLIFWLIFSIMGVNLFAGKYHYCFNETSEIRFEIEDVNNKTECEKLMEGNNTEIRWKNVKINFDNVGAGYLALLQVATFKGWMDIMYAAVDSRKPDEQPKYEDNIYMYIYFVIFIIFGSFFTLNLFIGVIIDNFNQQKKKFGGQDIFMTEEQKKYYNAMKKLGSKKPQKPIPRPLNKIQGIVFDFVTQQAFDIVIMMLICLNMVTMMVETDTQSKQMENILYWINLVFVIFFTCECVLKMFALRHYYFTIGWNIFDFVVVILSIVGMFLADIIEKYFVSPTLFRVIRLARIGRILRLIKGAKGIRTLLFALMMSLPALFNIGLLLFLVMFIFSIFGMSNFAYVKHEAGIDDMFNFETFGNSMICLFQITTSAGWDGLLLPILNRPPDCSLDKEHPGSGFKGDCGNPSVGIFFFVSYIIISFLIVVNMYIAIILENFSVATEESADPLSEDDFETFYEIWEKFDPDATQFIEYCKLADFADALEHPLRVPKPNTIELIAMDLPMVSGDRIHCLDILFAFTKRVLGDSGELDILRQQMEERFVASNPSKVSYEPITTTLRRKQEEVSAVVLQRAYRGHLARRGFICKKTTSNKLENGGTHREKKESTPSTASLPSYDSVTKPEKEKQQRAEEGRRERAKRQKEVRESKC
Outline: (§1)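 Automated parallel patch clamp on cells expressing human Nav isoforms (hNav1.1 to hNav1.8/β3), at room temperature. Compounds were tested at 0.1, 0.3, 1, 3, 10, 30 and 100 μM. Each exposure lasted 5 min, with two to four cells per concentration.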

[5] = biological target: T3, Sodium channel protein type 10 subunit alpha (Homo sapiens, UniProt Q9Y5Y9); assay: Inhibition of human Nav1.8 assessed as inactivated-state block using double pulse protocol by patch-clamp electrophysiology/cell based assay
Outline: (§2)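 Automated parallel patch clamp (PatchXpress 7000A) on human Nav isoforms, room temperature. Compound tested at 0.1, 0.3, 1, 3, 10, 30 and 100 μM, two to four cells per concentration, 5 min exposure each. Use-dependence on Nav1.1 and Nav1.8/β3 by double pulse protocol: holding -80 mV, prepulse -120 mV, then pulse 1 to 0 mV for 200 ms.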

[6] = biological target: T4, Sodium channel protein type 4 subunit alpha (Homo sapiens, UniProt P35499); assay: Inhibition of human Nav1.4 assessed as 10 Hz block by patch-clamp electrophysiology/cell based assay; outline: as §2
T4 sequence (P35499 whole entry): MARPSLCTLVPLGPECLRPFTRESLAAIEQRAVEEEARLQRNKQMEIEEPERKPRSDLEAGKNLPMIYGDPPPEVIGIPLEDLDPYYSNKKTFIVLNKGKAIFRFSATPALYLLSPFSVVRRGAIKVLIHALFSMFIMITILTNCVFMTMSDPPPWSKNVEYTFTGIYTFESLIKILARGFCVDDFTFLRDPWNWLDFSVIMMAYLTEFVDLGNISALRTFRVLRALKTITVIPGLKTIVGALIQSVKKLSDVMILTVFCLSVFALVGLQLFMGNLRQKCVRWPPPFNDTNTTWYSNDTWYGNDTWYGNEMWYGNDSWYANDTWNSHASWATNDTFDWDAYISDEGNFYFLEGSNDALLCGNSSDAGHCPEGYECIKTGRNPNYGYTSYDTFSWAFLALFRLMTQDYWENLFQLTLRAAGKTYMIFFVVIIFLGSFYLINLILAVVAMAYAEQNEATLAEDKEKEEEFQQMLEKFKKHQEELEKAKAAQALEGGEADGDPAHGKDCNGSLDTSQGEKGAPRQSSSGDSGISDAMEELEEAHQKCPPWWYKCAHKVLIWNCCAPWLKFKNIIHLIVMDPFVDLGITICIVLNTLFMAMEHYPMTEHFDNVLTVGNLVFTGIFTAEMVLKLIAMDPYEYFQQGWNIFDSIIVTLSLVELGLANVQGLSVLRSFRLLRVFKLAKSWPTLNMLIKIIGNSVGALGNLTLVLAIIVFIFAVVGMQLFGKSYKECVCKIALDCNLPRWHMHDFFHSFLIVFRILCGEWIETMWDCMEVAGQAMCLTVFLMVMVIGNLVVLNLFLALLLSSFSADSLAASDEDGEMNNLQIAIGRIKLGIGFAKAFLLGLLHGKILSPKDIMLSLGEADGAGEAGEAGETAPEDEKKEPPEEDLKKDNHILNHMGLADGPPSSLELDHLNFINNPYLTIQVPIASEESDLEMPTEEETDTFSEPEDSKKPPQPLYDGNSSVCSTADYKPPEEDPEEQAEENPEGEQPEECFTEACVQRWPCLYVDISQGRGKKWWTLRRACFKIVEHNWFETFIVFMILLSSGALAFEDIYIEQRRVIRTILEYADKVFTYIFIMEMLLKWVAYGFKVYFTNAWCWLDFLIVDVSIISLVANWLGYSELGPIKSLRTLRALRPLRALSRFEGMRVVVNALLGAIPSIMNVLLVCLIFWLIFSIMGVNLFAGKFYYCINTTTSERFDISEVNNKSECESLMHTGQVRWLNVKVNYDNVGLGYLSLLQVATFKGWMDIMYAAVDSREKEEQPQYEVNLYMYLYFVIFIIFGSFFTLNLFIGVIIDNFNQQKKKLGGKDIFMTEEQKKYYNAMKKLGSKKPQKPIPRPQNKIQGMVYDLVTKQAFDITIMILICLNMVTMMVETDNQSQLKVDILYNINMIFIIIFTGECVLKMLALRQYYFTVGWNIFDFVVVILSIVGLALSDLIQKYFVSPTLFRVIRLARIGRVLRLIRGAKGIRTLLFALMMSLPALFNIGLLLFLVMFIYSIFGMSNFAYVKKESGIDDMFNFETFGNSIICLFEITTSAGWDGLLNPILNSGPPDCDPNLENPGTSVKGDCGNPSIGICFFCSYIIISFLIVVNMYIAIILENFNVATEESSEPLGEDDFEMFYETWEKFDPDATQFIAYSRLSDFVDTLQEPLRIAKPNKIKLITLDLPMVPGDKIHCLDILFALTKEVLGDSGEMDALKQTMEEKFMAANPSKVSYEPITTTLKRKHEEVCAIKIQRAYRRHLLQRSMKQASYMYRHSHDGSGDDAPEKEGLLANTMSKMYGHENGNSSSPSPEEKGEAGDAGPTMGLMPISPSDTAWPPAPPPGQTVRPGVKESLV

[7] = biological target: T2, Sodium channel protein type 8 subunit alpha; assay: Inhibition of human Nav1.6 assessed as inactivated-state block by patch-clamp electrophysiology/cell based assay; outline: as §1
[8] = biological target: T5, Sodium channel protein type 5 subunit alpha (Homo sapiens, UniProt Q14524); assay: Inhibition of human Nav1.5 assessed as inactivated-state block by patch-clamp electrophysiology/cell based assay; outline: as §2
[9] = biological target: T6, Sodium channel protein type 2 subunit alpha (Homo sapiens, UniProt Q99250); assay: Inhibition of human Nav1.2 assessed as 10 Hz block by patch-clamp electrophysiology/cell based assay
[10] = biological target: T7, Sodium channel protein type 1 subunit alpha (Homo sapiens, UniProt P35498); assay: Inhibition of human Nav1.1 assessed as inactivated-state block using double pulse protocol by patch-clamp electrophysiology/cell based assay; outline: as §2
[11] = biological target: T5, Sodium channel protein type 5 subunit alpha; assay: Inhibition of human Nav1.5 assessed as tonic block by patch-clamp electrophysiology/cell based assay; outline: as §2
[12] = biological target: T8, Sodium channel protein type 3 subunit alpha (Homo sapiens, UniProt Q9NY46); assay: Inhibition of human Nav1.3 assessed as inactivated-state block by patch-clamp electrophysiology/cell based assay
Outline: (§3)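 Automated parallel patch-clamp (PatchXpress 7000A) on cells expressing human Nav1.3, run at room temperature. Compounds were tested at 0.1, 0.3, 1, 3, 10, 30 and 100 μM, each in two to four cells, with 5 min exposure per concentration.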

[13] = biological target: T4, Sodium channel protein type 4 subunit alpha; assay: Inhibition of human Nav1.4 assessed as tonic block by patch-clamp electrophysiology/cell based assay; outline: as §2
[14] = biological target: T6, Sodium channel protein type 2 subunit alpha; assay: Inhibition of human Nav1.2 assessed as tonic block by patch-clamp electrophysiology/cell based assay
[15] = biological target: T7, Sodium channel protein type 1 subunit alpha; assay: Inhibition of human Nav1.1 assessed as 10 Hz block using double pulse protocol by patch-clamp electrophysiology/cell based assay; outline: as §2
[16] = biological target: T7, Sodium channel protein type 1 subunit alpha; assay: Inhibition of human Nav1.1 assessed as tonic block using double pulse protocol by patch-clamp electrophysiology/cell based assay; outline: as §2
[17] = biological target: T8, Sodium channel protein type 3 subunit alpha; assay: Inhibition of human Nav1.3 assessed as 10 Hz block by patch-clamp electrophysiology/cell based assay; outline: as §3
[18] = biological target: T8, Sodium channel protein type 3 subunit alpha; assay: Inhibition of human Nav1.3 assessed as tonic block by patch-clamp electrophysiology/cell based assay; outline: as §3
[19] = biological target: T5, Sodium channel protein type 5 subunit alpha; assay: Inhibition of human Nav1.5 assessed as 10 Hz block by patch-clamp electrophysiology/cell based assay; outline: as §2
[20] = biological target: T3, Sodium channel protein type 10 subunit alpha; assay: Inhibition of human Nav1.8 assessed as 10 Hz block using double pulse protocol by patch-clamp electrophysiology/cell based assay; outline: as §2
[21] = biological target: T3, Sodium channel protein type 10 subunit alpha; assay: Inhibition of human Nav1.8 assessed as tonic block using double pulse protocol by patch-clamp electrophysiology/cell based assay; outline: as §2
[22] = biological target: T2, Sodium channel protein type 8 subunit alpha; assay: Inhibition of human Nav1.6 assessed as tonic block by patch-clamp electrophysiology/cell based assay; outline: as §1
[23] = biological target: T1, Sodium channel protein type 9 subunit alpha; assay: Inhibition of human Nav1.7 assessed as tonic block by patch-clamp electrophysiology/cell based assay
[24] = biological target: T4, Sodium channel protein type 4 subunit alpha; assay: Inhibition of human Nav1.4 assessed as inactivated-state block by patch-clamp electrophysiology/cell based assay; outline: as §2
[25] = biological target: T6, Sodium channel protein type 2 subunit alpha; assay: Inhibition of human Nav1.2 assessed as inactivated-state block by patch-clamp electrophysiology/cell based assay
[26] = Metabolic stability in rat liver microsomes assessed as drug turnover at 1 uM at 40 mins by LC-MS/MS analysis; type: ADME; conditions: read-out: Drug metabolism
Outline: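 Compound at 1 μM was incubated (n=2) with pooled rat liver microsomes (0.25 mg protein/ml) at 37°C for 0 and 40 min. Reactions were stopped with acetonitrile containing an internal standard, and parent disappearance was measured by LC-MS/MS. Percentage turnover was taken from peak heights relative to the zero-time samples.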

[27] = Displacement of [3H]sipatrigine from Wistar rat brain synaptosomes voltage-gated sodium channel by liquid scintillation counting; type: subcellular
[28] = test system: Mus musculus; assay: Toxicity in mouse assessed as motor coordination at 5 to 50 mg/kg, ip from day -1 to day 2 by RotaRod assay; type: organism-based; set-up: dose 5-50 mg/kg, route intraperitoneal; conditions: in vivo
[29] = test system: Mus musculus; assay: Neuroprotective activity in C57BL/6-Cg-Tg(Thy1-CFP)23Jrs.Tg(Tcra2D2, Tcrb2D2)1Kuch/J transgenic mouse optic neuritis model assessed as increase in ganglion cell survival at 5 mg/kg, ip; type: functional, organism-based; set-up: dose 5 mg/kg
[30] = test system: Mus musculus; assay: Immunosuppressive activity in […] oxazolone-induced ABH mouse assessed as effect on cell proliferation response in draining lymph node at 5 to 50 mg/kg, ip from day -1 to day 2 by local lymph node assay; type: functional, organism-based
[31] = test system: Mus musculus; assay: Neuroprotective activity in C57BL/6-Cg-Tg(Thy1-CFP)23Jrs.Tg(Tcra2D2, Tcrb2D2)1Kuch/J transgenic mouse optic neuritis model assessed as reduction in retinal loss measured as number of cells at 5 mg/kg, ip (reference value: 914 +/- 89 cells); type: functional; conditions: route intraperitoneal

Compound	inhibition at 50 µM [1] [%]	IC50 [4] [µM]	IC50 [6] [µM]	IC50 [7] [µM]	IC50 [8] [µM]	IC50 [10] [µM]	IC50 [11] [µM]	IC50 [12] [µM]	IC50 [13] [µM]	IC50 [15] [µM]	IC50 [16] [µM]	IC50 [17] [µM]	IC50 [18] [µM]	IC50 [22] [µM]	IC50 [24] [µM]	further results
O=C(NCc1noc(-c2c3ccccc3nn2CCn2ccnc2)n1)c1cccc(OC(F)(F)F)c1	78	32.2	10.5	3.32	0.92	2.55	36	4.76	18.3	8.54	15.3	97	> 100	> 100	4.58	IC50 [2]: 4.82 µM; IC50 [3]: 3.02 µM; IC50 [5]: 3.77 µM; IC50 [9]: 24.1 µM; IC50 [14]: 65 µM; IC50 [19]: 14.8 µM; IC50 [20]: 5.66 µM; IC50 [21]: 6.34 µM; IC50 [23]: 5.64 µM; IC50 [25]: 3.54 µM
O=C(NCc1noc(-c2nn(CCn3ccnc3)c3ccccc23)n1)c1ccccc1	47	> 100	56	24	19	21	> 100	22	> 100	> 100	> 100	> 100	> 100	> 100	24	metabolised at 40 min, 1 µM [26]: 47%; IC50 [27]: 13 µM; Activity [28]: Non-toxic; Activity [29]: Active; inhibition [30]: inactive; Activity [31]: 1298 /mm2
